Measured values of several laboratories.
Protocols differ between the studies behind these lines.
Organism: Human immunodeficiency virus 1
Read-out: viral replication

CSCC[C@H](NC(C)=O)C(=O)N[C@@H](CC(C)C)C(=O)N[C@@H](CCCNC(=N)N)C(=O)N[C@@H](Cc1c[nH]c2ccccc12)C(=O)N[C@@H](CO)C(=O)N[C@@H](CCCNC(=N)N)C(=O)N[C@@H](CCCCN)C(=O)N[C@@H](CC(C)C)C(=O)N1CCC[C@H]1C(=O)N[C@@H](CS)C(=O)N[C@H](C(=O)N[C@@H](CO)C(=O)O)C(C)C has an IC50 of > 10 µM (inhibitor; TZM-bl).
CC(C)CN(C[C@@H](O)[C@H](Cc1ccccc1)NC(=O)O[C@H]1CO[C@H]2OCC[C@H]21)S(=O)(=O)c1ccc(B(O)O)cc1 gave an IC50 of 0.0489 µM (MT4).
Cc1c(O)cccc1C(=O)N[C@@H](CSc1ccccc1)[C@H](O)CN1C[C@H]2CCCC[C@H]2C[C@H]1C(=O)NC(C)(C)C gave an IC50 of 0.012 µM (human PBMC).
CC(C)CN(C[C@@H](O)[C@H](Cc1ccccc1)NC(=O)O[C@H]1CCO[C@H]2OCC[C@H]21)S(=O)(=O)c1ccc(B(O)O)cc1 gave an IC50 of 0.12 µM (inhibitor; MT2).
For Cc1cn([C@H]2C[C@H](N=[N+]=[N-])[C@@H](CO)O2)c(=O)[nH]c1=O, the IC90 was > 1 µM (human PBMC; clinical isolate).
COc1ccccc1NC(=O)c1ccccc1Cl has an IC50 of > 50 µM (MT4).
The IC50 of CC(C)CN(C[C@@H](O)[C@H](Cc1ccccc1)NC(=O)O[C@H]1CCO[C@H]2OCC[C@H]21)S(=O)(=O)c1ccc(C(=O)O)cc1 is reported as > 1 µM (inhibitor; MT2).
CC(C)c1nc(CN(C)C(=O)N[C@H](C(=O)N[C@@H](Cc2ccccc2)C[C@H](O)[C@H](Cc2ccccc2)NC(=O)OCc2cncs2)C(C)C)cs1 gave an IC90 of 0.0923 µM (inhibitor; human PBMC; clinical isolate).
With Cc1cccc(C)c1OCC(=O)N[C@@H](Cc1ccccc1)[C@@H](O)C[C@H](Cc1ccccc1)NC(=O)[C@H](C(C)C)N1CCCNC1=O the IC50 was 0.013 µM (MT4).
C[C@@H](O[C@H]1OCCN(Cc2n[nH]c(=O)[nH]2)[C@H]1c1ccc(F)cc1)c1cc(C(F)(F)F)cc(C(F)(F)F)c1 has an IC50 of 6.37 µM (inhibitor; human PBMC; clinical isolate).
CC(C)CN(C[C@@H](O)[C@H](Cc1ccccc1)NC(=O)O[C@H]1CO[C@H]2OCC[C@H]21)S(=O)(=O)c1ccc(N)cc1 gave an IC50 of 0.0033 µM (MT2).
With CC(C)Nc1cccnc1N1CCN(C(=O)c2cc3cc(NS(C)(=O)=O)ccc3[nH]2)CC1 the IC50 was 0.0306 µM (inhibitor; human PBMC; clinical isolate).
